Experimental data reported in PubChem BioAssay.
Results filed as inconclusive are left out.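 How the source made its calls, unless noted: active means cell viability at or below a set limit in both duplicate runs, the limit being the all-compound median minus 4 SD (cut at about 23% in these data, passing the limit was not always enough); inconclusive means no clear call, values can overlap the other calls; inactive means the rest.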

What was measured:
[1] = S. cerevisiae growth inhibition in permissive medium (OD615), pilot counter-assay for S. cerevisiae lifespan shortening project, permissive growth control (AID 705;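 active means growth inhibition above 25% in both replicates, a cutoff set 3 SD above the mean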); details: OD615, 24 h, at 10 µM, hits give high values
Outline: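 assay system = Saccharomyces cerevisiae strain carrying genetically modified DeaD replicative-lifespan system | medium = SC raffinose/galactose permissive medium | dosing = 10 µM single dose, 0.25% DMSO | schedule = 24 h compound exposure at 30 °C after 4 h pre-growth | measured by = OD at 615 nm | read-out basis = growth inhibition from lowered OD615 after 24 h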

[2] = S. cerevisiae growth inhibition in restrictive medium, OD615, pilot screen, restrictive growth control, yeast lifespan reduction project (AID 706;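 active means growth inhibition above a set limit, 3 SD over mean compound inhibition, in both replicates, cut at about 43% in these data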;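 further: modified DeaD lifespan yeast strain shifted to restrictive glucose medium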); details: OD615, 48 h, at 10 µM, hits give high values
Outline: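 Buffer or medium: CSMM-D glucose medium. Material: genetically modified Saccharomyces cerevisiae, DeaD replicative lifespan assay strain. Times: 48 h compound exposure at 30 °C. Measured by: optical density at 615 nm.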

[3] = doxorubicin toxicity protection in MRP-1 cells – H69AR cells, CellTiter-Glo, duplicate, MRP-1 activator project, pilot screen (AID 807;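 active means viability increase at or above a cutoff of the median across tested compounds plus 3 SD, cut at about 8.5% in these data, passing the limit was not always enough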;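 further: compound pretreatment 18-22 h then 72 h combined with doxorubicin; 0% = doxorubicin alone and 100% = vehicle without doxorubicin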); details: H69AR viability with doxorubicin, CellTiter-Glo luminescence; at 10 µM; hits give high values
[4] = viability of HCT116 without oncogenic beta-catenin – human colon tumor cells, pilot screen (AID 823); details: HCT116 beta-catenin knockout viability, CellTiter-Glo, 60 h; at 10 µM; hits give low values;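 further: 0% = wells killed by 20 µM Hyamine and 100% = untreated DMSO cell wells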
[5] = viability of PTEN-null HCT116 cells – cell-based, HCT116 clonal line, CellTiter-Glo, pilot screen (AID 824;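 active means viability at or below 27.92% in each of two runs, the all-compound median minus 4 SD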;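 further: 0% = 20 µM Hyamine control and 100% = vehicle cell control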); details: HCT116 PTEN-deleted viability, 60 h, at 10 µM, hits give low values
[6] = RAM pathway blockade in budding yeast – dse1pr::URA3 reporter, 5-FOA selection, pilot screen (AID 869;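 active means inhibition over a set limit, the all-compound mean plus 3 SD, in both replicate runs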;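 further: 0% = DMSO wells with no growth and 100% = 10 µM 1-NA-PP1 with full growth; RAM network block rescues cells from 5-FOA so hits raise OD615 growth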); details: S. cerevisiae dse1pr::URA3 5-FOA growth, OD615, 2 d; at 10 µM; hits give high values; strain carries analog-sensitive mutant Cbk1 kinase
[7] = RAM signaling pathway blockade in yeast – S. cerevisiae, Pdr1DBD-CYC8 efflux-inhibited sensitized strain, primary screen (AID 1298;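 active means RAM network inhibition above 8.4% in each of two replicates, 3 SD over the compound average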;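 further: 0% = DMSO untreated cells without growth and 100% = 10 µM 1-NA-PP1 full growth; higher means more yeast growth rescued from 5-FOA killing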); details: S. cerevisiae cbk1-as DSE1-URA3 strain, 5-FOA growth OD615, 2 d; at 50 µM; hits give high values

CCOC(=O)C1=C(C)NC(=O)NC1c1ccc(N(CC)CC)cc1 (configuration not stated)
inactive: growth inhibition [1] -11.1% | growth inhibition [2] -3.54% | viability increase [3] -1.3% | viability [4] 97.5% | viability [5] 99.3% | inhibition [6] 1.44% | RAM network inhibition [7] 1.67%

COc1cc(C2C(C(=O)Nc3ccccc3OC)=C(C)Nc3ncnn32)ccc1O (configuration not stated)
inactive: growth inhibition [1] -14.3% | growth inhibition [2] 14.1% | viability increase [3] -2.38% | viability [4] 100% | viability [5] 95.3% | inhibition [6] 1.42% | RAM network inhibition [7] -0.99%

CN(C)c1cc(-c2ccccc2)nc(N)n1
inactive: growth inhibition [1] -13.3% | growth inhibition [2] -15.5% | viability increase [3] -6.2% | viability [4] 64.2% | viability [5] 55.8% | inhibition [6] 2.73% | RAM network inhibition [7] 0.09%

Cn1c(NC(=O)c2ccc(C(C)(C)C)cc2)cc(=O)n(C)c1=O
inactive: growth inhibition [1] -2.62% | growth inhibition [2] -6.46% | viability increase [3] -2.04% | viability [4] 91.1% | viability [5] 96.5% | inhibition [6] 1.97% | RAM network inhibition [7] 1.63%

CCc1nccn1S(=O)(=O)c1ccc2ccccc2c1
inactive: growth inhibition [1] 0.77% | growth inhibition [2] -2.31% | viability increase [3] -1.22% | viability [4] 102% | viability [5] 103% | inhibition [6] 0.7% | RAM network inhibition [7] 3.49%

COc1ccc(-n2c(SCC(=O)Nc3ccccc3)nc3c(c2=O)SCC3)cc1
inactive: growth inhibition [1] -1.34% | growth inhibition [2] 0.23% | viability increase [3] 3.8% | viability [4] 101% | viability [5] 96% | inhibition [6] 0.755% | RAM network inhibition [7] 9.27%

COc1ccc(CC(=O)N2CCN=C2SC)cc1
inactive: growth inhibition [1] 3.24% | growth inhibition [2] -0.34% | viability increase [3] 1.06% | viability [4] 99.3% | viability [5] 103% | inhibition [6] 1.54% | RAM network inhibition [7] 0.48%

CCOC(=O)C1C(=O)OC2(CCOC(C)(C)C2)C1C(=O)OCC (configuration not stated)
inactive: growth inhibition [1] 1.65% | growth inhibition [2] 7.69% | viability increase [3] -0.15% | viability [4] 105% | viability [5] 100% | inhibition [6] 1.38% | RAM network inhibition [7] 0.98%

CCOc1ccc(-c2nc(CSCC(=O)N3CCN(C(=O)c4ccco4)CC3)c(C)o2)cc1
inactive: growth inhibition [1] -0.515% | growth inhibition [2] 26% | viability increase [3] -2.43% | viability [4] 81.9% | viability [5] 90.4% | inhibition [6] 0.525% | RAM network inhibition [7] 10.9%

COC(=O)CCC(=O)Nc1ccc(NC(=O)CCC(=O)OC)cc1
inactive: growth inhibition [1] -0.195% | growth inhibition [2] 0.195% | viability increase [3] -1.73% | viability [4] 103% | viability [5] 96.9% | inhibition [6] 1.73% | RAM network inhibition [7] 0.97%

Cc1cc(C)n(-c2nc3ccccc3nc2Nc2ccc(CC(=O)O)cc2)n1
inactive: growth inhibition [1] 5.73% | growth inhibition [2] -0.88% | viability increase [3] -1.81% | viability [4] 98.8% | viability [5] 95.5% | inhibition [6] -1.14% | RAM network inhibition [7] -2.71%

OCCCc1nc2n(n1)C(c1cccs1)C=C(c1ccccc1)N2 (configuration not stated)
inactive: growth inhibition [1] -17.7% | growth inhibition [2] -5.79% | viability increase [3] -4.73% | viability [4] 83.6% | viability [5] 84.7% | inhibition [6] 3.25% | RAM network inhibition [7] 3.92%

COc1ccc(C2C(C#N)=C(N)N3C(=C2C#N)Sc2ccccc23)cc1 (configuration not stated)
inactive: growth inhibition [1] -1.28% | growth inhibition [2] -4.12% | viability increase [3] -0.06% | viability [4] 98.9% | viability [5] 102% | inhibition [6] 1.09% | RAM network inhibition [7] 8.82%

CCc1ccc(-c2nc(CN3CCCC(C(=O)O)C3)c(C)o2)cc1 (configuration not stated)
inactive: growth inhibition [1] 2.06% | growth inhibition [2] -4.83% | viability increase [3] 1.14% | viability [4] 97.6% | viability [5] 101% | inhibition [6] -0.145% | RAM network inhibition [7] 2.81%

O=C(Cn1ncc2ccccc21)N1CCc2ccccc21
inactive: growth inhibition [1] -9.24% | growth inhibition [2] -14.6% | viability increase [3] -3% | viability [4] 72.2% | viability [5] 84.2% | inhibition [6] 1.26% | RAM network inhibition [7] 3.51%

CCOCCCNC(=O)CN1C(=O)CSc2ccccc21
inactive: growth inhibition [1] -18.9% | growth inhibition [2] -6.29% | viability increase [3] -0.22% | viability [4] 101% | viability [5] 98.9% | inhibition [6] 1.49% | RAM network inhibition [7] 2.6%

Cc1cc(NC(=O)c2ccccc2)sc1C
inactive: growth inhibition [1] -5.22% | growth inhibition [2] 3.02% | viability increase [3] -3.69% | viability [4] 70.7% | viability [5] 70% | inhibition [6] -1.59% | RAM network inhibition [7] -1.89%

CC1=C(C(=O)OCC(C)C)C(c2ccccc2Cl)NC(=O)N1C (configuration not stated)
inactive: growth inhibition [1] -4.34% | growth inhibition [2] -8.57% | viability increase [3] -3.3% | viability [4] 58.5% | viability [5] 67.8% | inhibition [6] 0.59% | RAM network inhibition [7] 1.74%

Cc1ccc(C)c(N2CCN(C(=O)C3CCCN(S(=O)(=O)c4cnc[nH]4)C3)CC2)c1 (configuration not stated)
inactive: growth inhibition [1] 5.12% | growth inhibition [2] -0.49% | viability increase [3] 2.66% | viability [4] 94.9% | viability [5] 95.4% | inhibition [6] 2.12% | RAM network inhibition [7] -0.52%

COc1cccc(C2CC(c3ccccc3)Nc3nc(N)nn32)c1 (configuration not stated)
inactive: growth inhibition [1] -2.81% | growth inhibition [2] 7.94% | viability increase [3] 0.44% | viability [4] 94.9% | viability [5] 93.5% | inhibition [6] 1.83% | RAM network inhibition [7] 3.16%

COc1ccc(OC)c(NC(=O)c2nnn(CCc3ccccc3)c2N)c1
inactive: growth inhibition [1] -5.97% | growth inhibition [2] -3.14% | viability increase [3] -4.62% | viability [4] 88% | viability [5] 89.7% | inhibition [6] 1.85% | RAM network inhibition [7] 13.1%

COC(=O)CCS(=O)(=O)c1cc(Cl)ccc1Cl
inactive: growth inhibition [1] -5.18% | growth inhibition [2] 7.17% | viability increase [3] -1.81% | viability [4] 95.4% | viability [5] 94.9% | inhibition [6] -1.08% | RAM network inhibition [7] 1.34%

CC(C)(C)c1nc(CN2CCCCC2)cc(CN2CCCCC2)c1O
inactive: growth inhibition [1] -13.8% | growth inhibition [2] -12.6% | viability increase [3] -5.26% | viability [4] 70.8% | viability [5] 76.2% | inhibition [6] 0.505% | RAM network inhibition [7] 1.19%

Cc1ccccc1N(CC(=O)NCCSCc1ccco1)S(C)(=O)=O
inactive: growth inhibition [1] -4.43% | growth inhibition [2] -7.72% | viability increase [3] -3.94% | viability [4] 93.1% | viability [5] 95.5% | inhibition [6] -0.58% | RAM network inhibition [7] 7.43%

COC(=O)CCSCC(=O)Nc1nnc(C)s1
inactive: growth inhibition [1] 3.46% | growth inhibition [2] -7.57% | viability increase [3] -0.31% | viability [4] 108% | viability [5] 93.1% | inhibition [6] 3.05% | RAM network inhibition [7] 0.66%

COc1ccc(CCNC(=O)c2c(-c3ccccc3)noc2C)cc1OC
inactive: growth inhibition [1] 3.07% | growth inhibition [2] -2.27% | viability increase [3] 0.19% | viability [4] 102% | viability [5] 101% | inhibition [6] 2.2% | RAM network inhibition [7] 0.43%

COCCn1c(SCC(N)=O)nc2c(c1=O)SC(C)C2 (configuration not stated)
inactive: growth inhibition [1] -1.48% | growth inhibition [2] -3.57% | viability increase [3] 0.08% | viability [4] 99.4% | viability [5] 97% | inhibition [6] 1.84% | RAM network inhibition [7] 5.52%

COc1ccccc1S(=O)Cc1ccc(C(=O)NCc2ccccc2Cl)o1 (configuration not stated)
inactive: growth inhibition [1] -7.49% | growth inhibition [2] -16.8% | viability increase [3] -1.27% | viability [4] 100% | viability [5] 89.7% | inhibition [6] 2.41% | RAM network inhibition [7] 4.64%

CC(=O)Nc1ccc(S(=O)(=O)n2cnc3cc(C)c(C)cc32)cc1
inactive: growth inhibition [1] -7.58% | growth inhibition [2] 1.31% | viability increase [3] -0.2% | viability [4] 99.6% | viability [5] 92.2% | inhibition [6] -0.09% | RAM network inhibition [7] 1.45%

NC(=O)c1cc(S(=O)(=O)Nc2cccc(F)c2)co1
inactive: growth inhibition [1] -17.4% | growth inhibition [2] -9.41% | viability increase [3] -0.8% | viability [4] 103% | viability [5] 103% | inhibition [6] 1.69% | RAM network inhibition [7] 2.85%

O=C(c1ccc2c(c1)C(=O)N(Cc1ccco1)C2O)N1CCOCC1 (configuration not stated)
inactive: growth inhibition [1] 1% | growth inhibition [2] -5.05% | viability increase [3] -2.58% | viability [4] 109% | viability [5] 98.3% | inhibition [6] 2.12% | RAM network inhibition [7] 1.94%

CCCc1ccc(OCC(O)CN2CCN(c3ccccc3)CC2)cc1 (configuration not stated)
inactive: growth inhibition [1] 4.55% | growth inhibition [2] 3.57% | viability increase [3] -0.47% | viability [4] 83% | viability [5] 81.6% | inhibition [6] 0.325% | RAM network inhibition [7] 1.55%

CCOC(=O)N1CCC(N2CC34C=CC(O3)C(C(=O)Nc3ccc(C(C)C)cc3)C4C2=O)CC1 (configuration not stated)
inactive: growth inhibition [1] 2.48% | growth inhibition [2] -7.2% | viability increase [3] 3.15% | viability [4] 102% | viability [5] 99.6% | inhibition [6] 0.27% | RAM network inhibition [7] -0.37%

O=C(CSc1nc2c([nH]c3ccccc32)c(=O)n1-c1cccc(Cl)c1)N1CCOCC1
inactive: growth inhibition [1] -16.6% | growth inhibition [2] -12.8% | viability increase [3] -3.3% | viability [4] 79.6% | viability [5] 79.9% | inhibition [6] 1.64% | RAM network inhibition [7] 3.01%

Cc1ccccc1C(=O)OCn1nnc2ccccc2c1=O
inactive: growth inhibition [1] -1.86% | growth inhibition [2] -19.1% | viability increase [3] -2.87% | viability [4] 88.9% | viability [5] 93.2% | inhibition [6] 1.44% | RAM network inhibition [7] 2.2%

Cn1c(=O)oc2cc(S(=O)(=O)N3CCC(N4CCCCC4)CC3)ccc21
inactive: growth inhibition [1] -15.8% | growth inhibition [2] -13.1% | viability increase [3] -1.67% | viability [4] 98.7% | viability [5] 93% | inhibition [6] -0.02% | RAM network inhibition [7] 1.06%
